Assay outcomes deposited in PubChem BioAssay by Sanford-Burnham Center for Chemical Genomics.
SENP7 block: SENP7 protease inhibitors, primary screen, biochemical, luminescence, uHTS; recombinant SENP7, Z-RLRGG-aminoluciferin luminescence, 40 min; AID 434973, 2010; inhibition, % at 5 µM; 330,000 tested, 1.5% active; Sentrin-specific protease 7 (Homo sapiens), Q9BQF6;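 active = inhibition above about 50% at the single test dose, limit read from the data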
SENP8 block-1: human SENP8 protease inhibitors, primary screen, biochemical, fluorescence, Nedd8 protein substrate, uHTS; Sentrin-specific protease 8 (Homo sapiens), Q96LD8; recombinant SENP8; inhibition, % at 20 µM; 360,000 tested, 0.64% active; AID 602440, 2012; in the data active = inhibition mostly above about 40%, no sharp cut-off; inactive = mostly below about 27%
SENP8 block-2: SENP8 protease inhibitors, primary screen, biochemical, luminescence; inhibition, % at 10 µM; 330,000 tested, 1.2% active; purified SENP8, Z-RLRGG-aminoluciferin cleavage; Sentrin-specific protease 8 (Homo sapiens), Q96LD8; AID 2540, 2010; in the data active = inhibition above about 50%
Apaf-1 inh: inhibitors of human Apaf-1 apoptosome, primary screen, biochemical, DEVD-Rh110 fluorescence, uHTS; Apoptotic protease-activating factor 1 (Homo sapiens), O14727; reconstituted apoptosome caspase-3 activity; inhibition, % at 20 µM; 330,000 tested, 0.71% active; active = inhibition of at least 40% at 20 µM
Target sequence (O14727 whole entry, looked up): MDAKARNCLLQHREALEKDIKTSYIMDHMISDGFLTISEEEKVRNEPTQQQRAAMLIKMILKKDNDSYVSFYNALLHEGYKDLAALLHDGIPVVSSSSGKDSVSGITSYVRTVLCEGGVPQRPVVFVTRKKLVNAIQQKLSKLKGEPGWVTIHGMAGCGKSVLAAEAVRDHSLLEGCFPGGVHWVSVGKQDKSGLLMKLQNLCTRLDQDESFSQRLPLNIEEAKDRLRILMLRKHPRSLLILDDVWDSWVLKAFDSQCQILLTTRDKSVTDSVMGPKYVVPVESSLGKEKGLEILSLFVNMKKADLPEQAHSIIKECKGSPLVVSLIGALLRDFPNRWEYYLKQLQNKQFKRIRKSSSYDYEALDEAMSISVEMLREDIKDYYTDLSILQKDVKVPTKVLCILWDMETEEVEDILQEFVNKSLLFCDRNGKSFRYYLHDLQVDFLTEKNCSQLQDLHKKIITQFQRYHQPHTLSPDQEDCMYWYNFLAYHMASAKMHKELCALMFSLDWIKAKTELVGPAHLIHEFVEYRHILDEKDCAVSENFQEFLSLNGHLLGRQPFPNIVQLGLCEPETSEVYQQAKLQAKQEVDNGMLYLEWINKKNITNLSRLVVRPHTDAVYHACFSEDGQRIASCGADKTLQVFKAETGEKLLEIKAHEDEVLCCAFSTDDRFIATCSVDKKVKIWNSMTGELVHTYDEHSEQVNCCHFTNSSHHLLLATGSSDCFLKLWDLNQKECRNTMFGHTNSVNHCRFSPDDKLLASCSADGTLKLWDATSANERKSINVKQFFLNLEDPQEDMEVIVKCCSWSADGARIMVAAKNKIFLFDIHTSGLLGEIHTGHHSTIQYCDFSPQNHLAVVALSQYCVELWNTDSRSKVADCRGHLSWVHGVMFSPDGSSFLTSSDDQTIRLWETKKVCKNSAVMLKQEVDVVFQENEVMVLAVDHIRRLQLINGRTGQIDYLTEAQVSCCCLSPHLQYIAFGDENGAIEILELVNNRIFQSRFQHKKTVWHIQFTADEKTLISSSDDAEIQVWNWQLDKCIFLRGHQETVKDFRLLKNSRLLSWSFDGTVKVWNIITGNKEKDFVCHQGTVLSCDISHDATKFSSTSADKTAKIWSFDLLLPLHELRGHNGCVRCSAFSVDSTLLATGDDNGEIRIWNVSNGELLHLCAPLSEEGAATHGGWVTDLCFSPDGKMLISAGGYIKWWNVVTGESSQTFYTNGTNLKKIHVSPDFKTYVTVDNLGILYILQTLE
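detection = Rh110 fluorescence intensity | test system = biochemical Apaf-1 apoptosome reconstitution | also added = cytochrome c and DEVD-Rh110 substrate | schedule = 30 min plus 50 min, RT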
SENP6 inh: SENP6 protease inhibitors, primary screen, biochemical, luminescence, uHTS | Sentrin-specific protease 6 (Homo sapiens), Q9GZR1 | Recombinant SENP6 catalytic domain, aminoluciferin luminescence | inhibition, % at 10 µM | 330,000 tested, 1.8% active | AID 2599, 2010;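 active = inhibition above about 50% at the single tested dose, limit read from the data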
UBC13 inh: UBC13 polyubiquitin chain formation inhibitors, primary screen, biochemical, TR-FRET, uHTS; inhibition, % at 20 µM; Ubiquitin-conjugating enzyme E2 N (Homo sapiens), P61088; 330,000 tested, 0.47% active; in the data active = inhibition above about 45%, passing the limit was not always enough
SENP8 confirm: SENP8 protease inhibitors, retest, confirmation, biochemical, luminescence, single concentration. inhibition, % at 12.5 µM. shares compounds with SENP7 block. 6,200 tested, 40% active. Recombinant SENP8, Z-RLRGG-aminoluciferin luminescence, 60 min. AID 488912, 2010;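 active = mean inhibition across replicates above about 50%, limit read from the data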
SENP6 confirm: SENP6 protease inhibitors, confirmation, biochemical, luminescence, single concentration | inhibition, % at 12.5 µM | 6,200 tested, 58% active | shares compounds with SENP7 block | recombinant SENP6, Z-RLRGG-aminoluciferin luminescence
SENP7 conf: SENP7 protease inhibitors, retest, confirmation, biochemical, luminescence, single concentration; inhibition, % at 12.5 µM; recombinant SENP7, Z-RLRGG-aminoluciferin luminescence, 40 min; shares compounds with SENP7 block; 6,200 tested, 69% active
Casp3 SENP sel: caspase-3 protease inhibitors, confirmation, selectivity assay for SENP inhibitor project, biochemical, single concentration | shares compounds with SENP7 block | purified caspase-3, Z-DEVD-aminoluciferin luminescence, 60 min | inhibition, % at 12.5 µM | 6,200 tested, 60% active | AID 488918, 2010;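 active = mean inhibition above about 50%, limit read from the data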
SENP luc ctr: counter-screen for SENP inhibitors: luminescence interference | 6,200 tested, 39% active | Pre-incubated SENP8/Z-RLRGG-aminoluciferin, luciferase luminescence interference | AID 488919 | inhibition, % at 12.5 µM | shares compounds with SENP7 block;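 active = mean inhibition above about 50% when retested at one dose, limit read from the data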
Large screens that a line does not name were inactive (follow-up assays come after a bar, where shown). The list is not random: actives were taken first. Their share in the collection is about 3%.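 Rule for the calls, unless noted: active = mean inhibition above about 50% in the one-dose retest (limit read from the data); inactive = the rest.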

CC(=O)Nc1ccccc1C(=O)C(=O)Nc1ccc(F)c(Cl)c1	none
CC(=O)c1ccc2noc(-c3ccccc3)c2c1	none
COc1ccc(C(=O)/C=C/Nc2ccc(NC(C)=O)cc2)cc1OC	none
COc1ccc(C(=O)C(=O)N2CCC(c3ccccc3)CC2)cn1	none (no result: SENP7 block, SENP8 block-2, Apaf-1 inh, SENP6 inh, UBC13 inh)
O=c1[nH]c(C2CCN(S(=O)(=O)c3ccccc3F)CC2)nc2c1nnn2Cc1ccc(F)cc1	none
Cc1ccc(-n2nnc(-c3cc4ccccc4n3C)n2)cc1	none
COc1cccc(NC(=O)n2ncc3c(C)cccc32)c1	SENP7 block 100, SENP8 block-2 95, SENP6 inh 99 | SENP8 confirm 100 | SENP6 confirm 101 | SENP7 conf 103 | Casp3 SENP sel 99 | SENP luc ctr 98
c1ccc(Cn2nc(-c3ccccc3)nc2-c2ccccc2)cc1	SENP6 inh 62 | SENP8 confirm inactive | SENP6 confirm inactive | SENP7 conf 74 | Casp3 SENP sel inactive | SENP luc ctr inactive
COc1ccc(CC(=O)Nc2ccc(-c3cn4ccccc4n3)cc2)cc1	none
C/C(=N\NC(=O)c1cc2c(s1)CCC(C)C2)c1ccncc1 (stereo not given)	none
Cc1cccc(/N=C/c2c(O)[nH]c3ccccc23)n1	SENP8 block-2 75, SENP6 inh 88 | SENP8 confirm inactive | SENP6 confirm 73 | SENP7 conf 94 | Casp3 SENP sel 72 | SENP luc ctr inactive
CC(=Nc1ccc(C)cc1C)c1sc2ccccc2c1O	SENP7 block 65.8, SENP8 block-2 65.0, SENP6 inh 78.3 | SENP8 confirm 71.0 | SENP6 confirm 80.0 | SENP7 conf 91.0 | Casp3 SENP sel 59.9 | SENP luc ctr inactive
NS(=O)(=O)c1ccc(NC(=O)COC(=O)c2ccc([N+](=O)[O-])s2)cc1	SENP8 block-2 59 | SENP8 confirm inactive | SENP6 confirm 86 | SENP7 conf inactive | Casp3 SENP sel inactive | SENP luc ctr inactive
Clc1cccc(-c2nnc(-c3ccccc3)o2)c1	SENP7 block 94, SENP8 block-2 92, SENP6 inh 95 | SENP8 confirm 93 | SENP6 confirm 97 | SENP7 conf 102 | Casp3 SENP sel 94 | SENP luc ctr 94
CN1C(=O)/C(=C/c2ccc(OC(=O)c3ccco3)cc2)SC1=S	SENP7 block 79.1, SENP8 block-2 75.0, SENP6 inh 72.5 | SENP8 confirm inactive | SENP6 confirm inactive | SENP7 conf inactive | Casp3 SENP sel inactive | SENP luc ctr inactive
O=C(Nc1nc2ccc(F)cc2s1)c1cccs1	SENP7 block 95, SENP8 block-2 92, SENP6 inh 91 | SENP8 confirm 67 | SENP6 confirm 96 | SENP7 conf 103 | Casp3 SENP sel 93 | SENP luc ctr 81
CC(C)(C(=O)N1CCC1(C)C(=O)NS(=O)(=O)c1cccc(C#N)c1)c1ccccc1 (stereo not given)	none (no result: SENP7 block, SENP8 block-2, Apaf-1 inh, SENP6 inh, UBC13 inh)
C(=N\Nc1nc(-c2ccccc2)cs1)/c1ccco1	SENP8 block-2 54, SENP6 inh 72 | SENP8 confirm 65 | SENP6 confirm 66 | SENP7 conf 87 | Casp3 SENP sel inactive | SENP luc ctr 58
O=C(Nc1ccc2c(c1)OCCO2)C1c2ccccc2OCC(=O)N1C1CC1 (stereo not given)	none (no result: SENP7 block, SENP8 block-2, Apaf-1 inh, SENP6 inh, UBC13 inh)
COc1ccc(/C=C/C(=O)c2ccc(O)cc2)cc1	SENP7 block 73.9, SENP8 block-2 90.4, SENP6 inh 90.8 | SENP8 confirm 65.2 | SENP6 confirm inactive | SENP7 conf 64.4 | Casp3 SENP sel inactive | SENP luc ctr 83.0
Cc1ccc(N(CC(=O)NCc2ccc3c(c2)OCO3)S(C)(=O)=O)cc1	none
O=C(Nc1ccc2c(c1)CCC2)c1ccccc1	SENP7 block 88, SENP8 block-2 82, SENP6 inh 84 | SENP8 confirm 90 | SENP6 confirm 89 | SENP7 conf 98 | Casp3 SENP sel 88 | SENP luc ctr 87
Cc1csc(-c2nc3ccccc3n2C(C(=O)Nc2c(C)cccc2C)C2CC2)c1 (stereo not given)	none (no result: SENP7 block, SENP8 block-2, Apaf-1 inh, SENP6 inh, UBC13 inh)
CCOc1ccc(/C=C\C(C)=N\O)cc1	SENP8 block-2 84, SENP6 inh 91 | SENP8 confirm 90 | SENP6 confirm 90 | SENP7 conf 100 | Casp3 SENP sel 93 | SENP luc ctr 90
O=C(O)c1ccc(/C=N/Nc2nc3ccccc3[nH]2)cc1	SENP7 block 57.9 | SENP8 confirm inactive | SENP6 confirm inactive | SENP7 conf inactive | Casp3 SENP sel inactive | SENP luc ctr inactive
CCOC(=O)c1c2ccc(OCC(=O)N/N=C/c3ccc(C)cc3)cc2n2ccccc12	none
COc1cccc(C(=O)Nc2nc3ccccc3s2)c1	SENP7 block 91.4, SENP8 block-2 85.8, SENP6 inh 89.8 | SENP8 confirm 90.5 | SENP6 confirm 91.0 | SENP7 conf 98.8 | Casp3 SENP sel 83.3 | SENP luc ctr 59.5
CCOC(=O)c1sc(NC(=O)c2ccc3ncsc3c2)nc1C	SENP7 block 59 | SENP8 confirm inactive | SENP6 confirm inactive | SENP7 conf inactive | Casp3 SENP sel inactive | SENP luc ctr inactive
Cc1ccc(S(=O)(=O)N2CCOCC2)cc1C(=O)NCCN1C(=O)S/C(=C\c2ccccc2Cl)C1=O	none
CN1OC[C@@H]2CN(C(=S)NCCc3ccccc3)[C@H](c3ccc(-n4ccnc4)cc3)C[C@@H]21	none (no result: SENP7 block, SENP8 block-2, Apaf-1 inh, SENP6 inh, UBC13 inh)
C/C=C(\C)C(=O)NCCN1C2=NC[C@H](Cc3ccccc3)N2C[C@@H]1Cc1ccc(OC)cc1	none
Clc1ccccc1-c1nc(-c2ccccc2)n[nH]1	SENP7 block 73.9, SENP8 block-2 53.2, SENP6 inh 73.9 | SENP8 confirm inactive | SENP6 confirm 56.7 | SENP7 conf 84.8 | Casp3 SENP sel 62.4 | SENP luc ctr 66.2
C/C(=N\NC(=O)Cc1ccc(Cl)cc1)c1ccccc1O	none
COC(=O)c1cccc(N2C(=O)C[C@](Sc3ccc(C)cc3)(C(=O)OC)[C@H]2c2ccccc2)c1	none (no result: SENP7 block, SENP8 block-2, Apaf-1 inh, SENP6 inh, UBC13 inh)
